Test results published in ChEMBL document CHEMBL1122847, “Antitrichomonal activity of mesoionic thiazolo[3,2-a]pyridines” (1985).
Converted amounts (≈) assume the structure as drawn.

Legend:
Tritrichomonas suis [1] = assay: The minimum lethal concentration (MLC) against Trichomonas foetus; type: functional
Outline: (§1)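 Broth microdilution in Kupferberg's medium (pH 7.2); compounds serially diluted 200–0.2 µg/mL in duplicate; each well inoculated with T. foetus at 15 parasites/mm3 in broth, overlaid with sterile mineral oil; 30 °C for 48 h; wells examined microscopically for viable parasites; MLC = lowest concentration without viable parasites; single values reflect consistent duplicate end points.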

Mesocricetus auratus [2] = species: Mesocricetus auratus; assay: Value is expressed as the ratio of (Tritrichomonas foetus) animals cured / total number(5) infected at day 4 post treatment after 4 days of treatment
Cricetinae gen. sp. [3] = assay: Value is expressed as the ratio of (Tritrichomonas foetus) animals cured / total number(5) infected at day 1 post treatment after 4 days of treatment; type: functional, Cricetulus griseus
Outline: (§2)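 From day 3 postinfection, animals got one daily intravaginal 2% (w/w) propylene glycol cream dose plus two daily sc suspension doses (100 mg/kg) for 4 days. Vaginal washings (Kupferberg's medium) were taken days 1 and 4 posttreatment and checked microscopically for viable parasites.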

Cricetinae gen. sp. [4] = assay: Value is expressed as the ratio of (Tritrichomonas foetus infected) animals cured / total number(5) infected at day 1 post treatment after 4 days of treatment; type: functional, Cricetulus griseus; outline: as §2
Cricetinae gen. sp. [5] = assay: Value is expressed as the ratio of (Tritrichomonas foetus infected) animals cured / total number(5) infected at day 4 post treatment after 4 days of treatment; type: functional, Cricetulus griseus; outline: as §2
Tritrichomonas suis [6] = assay: The minimum lethal concentration (MLC) is determined in Trichomonas foetus; type: functional; outline: as §1
Mesocricetus auratus [7] = species: Mesocricetus auratus; assay: Value is expressed as the ratio of (Tritrichomonas foetus infected) animals cured / total number(15) infected at day 1 post treatment after 4 days of treatment
Mesocricetus auratus [8] = species: Mesocricetus auratus; assay: Value is expressed as the ratio of (Tritrichomonas foetus infected) animals cured / total number(15) infected at day 4 post treatment after 4 days of treatment

SMILES: O=[N+]([O-])c1ccc(-c2sc3cccc[n+]3c2[O-])cc1
- MLC (Tritrichomonas suis [1]): >200 µg/mL

SMILES: CC(=O)Nc1cccc(-c2sc3cccc[n+]3c2[O-])c1
- MLC (Tritrichomonas suis [1]): 200 µg/mL (≈ 703 µM)

SMILES: Nc1ccccc1-c1sc2cccc[n+]2c1[O-]
- MLC (Tritrichomonas suis [1]): 3.12 µg/mL (≈ 12.9 µM)

SMILES: Br.[NH-]c1c(-c2ccccc2)sc2cccc[n+]12
- MLC (Tritrichomonas suis [1]): >200 µg/mL

SMILES: Nc1ccc2sc(-c3ccccc3)c([O-])[n+]2c1
- MLC (Tritrichomonas suis [1]): 100 µg/mL (≈ 413 µM)

SMILES: [O-]c1c(-c2ccccc2)sc2sc3ccccc3[n+]12
- MLC (Tritrichomonas suis [1]): >200 µg/mL

SMILES: CC(=O)[N-]c1c(-c2ccccc2)sc2cccc[n+]12
- MLC (Tritrichomonas suis [1]): >200 µg/mL

SMILES: [O-]c1c(-c2ccccc2)sc2nccc[n+]12
- MLC (Tritrichomonas suis [1]): >200 µg/mL

SMILES: [O-]c1c(-c2ccc(Cl)cc2)sc2cccc[n+]12
- Activity (Mesocricetus auratus [2]): 0
- Activity (Cricetinae gen. sp. [3]): 0
- MLC (Tritrichomonas suis [1]): 25 µg/mL (≈ 95.5 µM)

SMILES: O=[N+]([O-])c1ccccc1-c1sc2cccc[n+]2c1[O-]
- MLC (Tritrichomonas suis [1]): 25 µg/mL (≈ 91.8 µM)

SMILES: O=[N+]([O-])c1cccc(-c2sc3cccc[n+]3c2[O-])c1
- MLC (Tritrichomonas suis [1]): >200 µg/mL

SMILES: Cc1ccc(-c2sc3cccc[n+]3c2[O-])cc1
- Activity (Mesocricetus auratus [2]): 0
- Activity (Cricetinae gen. sp. [3]): 0
- MLC (Tritrichomonas suis [1]): 12.5 µg/mL (≈ 51.8 µM)

SMILES: [O-]c1c(-c2ccccc2)sc2cccc[n+]12
- Activity (Mesocricetus auratus [2]): 0
- Activity (Cricetinae gen. sp. [3]): 0
- MLC (Tritrichomonas suis [1]): 12.5 µg/mL (≈ 55 µM)

SMILES: CC(C)(C)c1ccc(-c2sc3cccc[n+]3c2[O-])cc1
- MLC (Tritrichomonas suis [1]): 25 µg/mL (≈ 88.2 µM)

SMILES: [O-]c1c(-c2ccccc2)sc2cncc[n+]12
- MLC (Tritrichomonas suis [1]): >200 µg/mL

SMILES: O=[N+]([O-])c1ccc2sc(-c3ccccc3)c([O-])[n+]2c1
- MLC (Tritrichomonas suis [1]): 200 µg/mL (≈ 735 µM)

SMILES: CC(=O)Nc1ccc(-c2sc3cccc[n+]3c2[O-])cc1
- MLC (Tritrichomonas suis [1]): >200 µg/mL

SMILES: [S-]c1c(-c2ccccc2)sc2cccc[n+]12
- MLC (Tritrichomonas suis [1]): >200 µg/mL

SMILES: CCOC(=O)C(Sc1ccccn1)c1ccccc1 (stereo unspecified)
- Activity (Cricetinae gen. sp. [4]): 0
- Activity (Cricetinae gen. sp. [5]): 0
- MLC (Tritrichomonas suis [1]): >200 µg/mL

SMILES: [O-]c1c(Sc2ccc(Cl)cc2)sc2cccc[n+]12
- MLC (Tritrichomonas suis [1]): >200 µg/mL

SMILES: OC1=C(c2ccccc2)SC(c2ccccc2)N1c1ccccc1 (stereo unspecified)
- MLC (Tritrichomonas suis [6]): >200 µg/mL

SMILES: [O-]c1c(-c2ccncc2)sc2cccc[n+]12
- Activity (Mesocricetus auratus [2]): 0
- Activity (Cricetinae gen. sp. [3]): 4
- MLC (Tritrichomonas suis [1]): 50 µg/mL (≈ 219 µM)

SMILES: [O-]c1c(-c2ccccc2)oc2cccc[n+]12
- Activity (Mesocricetus auratus [2]): 0
- Activity (Cricetinae gen. sp. [3]): 0
- MLC (Tritrichomonas suis [1]): >200 µg/mL

SMILES: COc1ccc(-c2sc3cccc[n+]3c2[O-])cc1
- Activity (Mesocricetus auratus [2]): 0
- Activity (Cricetinae gen. sp. [3]): 0
- MLC (Tritrichomonas suis [1]): 6.25 µg/mL (≈ 24.3 µM)

SMILES: Nc1ccc[n+]2c([O-])c(-c3ccccc3)sc12
- MLC (Tritrichomonas suis [1]): 200 µg/mL (≈ 825 µM)

SMILES: Cc1ncc([N+](=O)[O-])n1CCO [METRONIDAZOLE]
- Activity (Mesocricetus auratus [7]): 15
- Activity (Mesocricetus auratus [8]): 15

SMILES: [O-]c1c(-c2ccccn2)sc2cccc[n+]12
- Activity (Mesocricetus auratus [2]): 0
- Activity (Cricetinae gen. sp. [3]): 1
- MLC (Tritrichomonas suis [1]): 25 µg/mL (≈ 110 µM)

SMILES: Nc1ccc(-c2sc3cccc[n+]3c2[O-])cc1
- Activity (Mesocricetus auratus [2]): 0
- Activity (Cricetinae gen. sp. [3]): 0
- MLC (Tritrichomonas suis [1]): 1.6 µg/mL (≈ 6.6 µM)

SMILES: [O-]c1c(-c2ccccc2Cl)sc2cccc[n+]12
- Activity (Mesocricetus auratus [2]): 0
- Activity (Cricetinae gen. sp. [3]): 0
- MLC (Tritrichomonas suis [1]): 100 µg/mL (≈ 382 µM)

SMILES: O=C([N-]c1c(-c2ccccc2)sc2cccc[n+]12)c1ccccc1
- MLC (Tritrichomonas suis [1]): >200 µg/mL

SMILES: Cc1cc[n+]2c([O-])c(-c3ccccc3)sc2c1
- MLC (Tritrichomonas suis [1]): 200 µg/mL (≈ 829 µM)

SMILES: O=[N+]([O-])c1ccc[n+]2c([O-])c(-c3ccccc3)sc12
- Activity (Mesocricetus auratus [2]): 0
- Activity (Cricetinae gen. sp. [3]): 0
- MLC (Tritrichomonas suis [1]): 0.8 µg/mL (≈ 2.94 µM)

SMILES: COc1ccc(-c2sc3cccc[n+]3c2[S-])cc1
- MLC (Tritrichomonas suis [1]): >200 µg/mL

SMILES: Nc1cccc(-c2sc3cccc[n+]3c2[O-])c1
- MLC (Tritrichomonas suis [1]): 12.5 µg/mL (≈ 51.6 µM)

SMILES: Cc1cccc2sc(-c3ccccc3)c([O-])[n+]12
- MLC (Tritrichomonas suis [1]): >200 µg/mL

SMILES: [O-]c1c(-c2ccccc2)sc2ccc3ccccc3[n+]12
- MLC (Tritrichomonas suis [1]): >200 µg/mL

SMILES: CN(C)c1ccc(-c2sc3cccc[n+]3c2[O-])cc1
- Activity (Mesocricetus auratus [2]): 0
- Activity (Cricetinae gen. sp. [3]): 0
- MLC (Tritrichomonas suis [1]): 0.8 µg/mL (≈ 2.96 µM)

SMILES: [S-]c1c(-c2ccc(Cl)cc2)sc2cccc[n+]12
- MLC (Tritrichomonas suis [1]): >200 µg/mL

SMILES: [O-]c1c(-c2cccnc2)sc2cccc[n+]12
- Activity (Mesocricetus auratus [2]): 0
- Activity (Cricetinae gen. sp. [3]): 0
- MLC (Tritrichomonas suis [1]): 12.5 µg/mL (≈ 54.8 µM)

SMILES: O=C([O-])C(Sc1ccccn1)c1ccccc1.[Na+] (stereo unspecified)
- Activity (Cricetinae gen. sp. [4]): 0
- Activity (Cricetinae gen. sp. [5]): 0
- MLC (Tritrichomonas suis [1]): >200 µg/mL

SMILES: [O-]c1c(/C=C/c2ccccc2)sc2cccc[n+]12
- MLC (Tritrichomonas suis [1]): 200 µg/mL (≈ 789 µM)

SMILES: [O-]c1c(-c2ccccc2)sc2c(O)ccc[n+]12
- MLC (Tritrichomonas suis [1]): >200 µg/mL
